Data: ChEMBL document CHEMBL3124822, “Discovery of a rapidly metabolized, long-acting β(2) adrenergic receptor agonist with a short onset time incorporating a sulfone group suitable for once-daily dosing” (J Med Chem, 2014)
pEC50: −log10 of the molar value.

Tests used:
Cavia porcellus [1] = experiment: Bronchodilatory activity in guinea pig assessed as duration of action of inhibition of histamine-induced bronchoconstriction at EC90 administered via nebulization 2 mins prior to histamine challenge; type: functional
Method in brief: (§1)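 Conscious guinea pigs, n = 24 per group, given test agonist as a nebulized solution in dimethylacetamide–saline vehicle (2 min nebulization) before histamine (10 mM, nebulized 1.3 min) in a whole-body plethysmograph. PenH recorded for 15 min as index of airway obstruction. Dose expressed as nebulizer concentration; duration taken as time to 50% recovery.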

Cavia porcellus [2] = experiment: Bronchodilatory activity in guinea pig assessed as inhibition of histamine-induced bronchoconstriction administered via nebulization 2 mins prior to histamine challenge; type: functional; method in brief: as §1
[3] = biological target: Beta-3 adrenergic receptor (Homo sapiens, UniProt P13945); experiment: Agonist activity at human beta3 adrenoceptor transfected in CHO cells assessed as cyclic AMP accumulation after 45 mins by fluorescence polarization assay; type: cell-based
[4] = biological target: Beta-1 adrenergic receptor (Homo sapiens, UniProt P08588); experiment: Agonist activity at human beta1 adrenoceptor transfected in CHO cells assessed as cyclic AMP accumulation after 45 mins by fluorescence polarization assay; type: cell-based
[5] = biological target: Beta-2 adrenergic receptor (Homo sapiens, UniProt P07550); experiment: Agonist activity at human beta2 adrenoceptor transfected in CHO cells assessed as cyclic AMP accumulation after 45 mins by fluorescence polarization assay; type: functional, cell-based
[6] = Stability of the compound in solid state; type: physicochemical
[7] = Stability of the compound in solution state; type: physicochemical
[8] = Plasma concentration in Sprague-Dawley rat at 1261 ug/kg/day measured on day 7 by 7-day snout-only inhalation assay; type: ADME; conditions: inhaled, 1.261 mg/kg
Method in brief: (§2)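 Sprague–Dawley male rats exposed snout-only to a dry powder formulation of the 4-biphenylsulfonic acid salt for 7 days at 181, 344, 703 and 1261 (μg/kg)/day (measured aerosol 5.1, 9.8, 19.9, 35.7 μg/L). Assessed clinically, with body weight, hematology, biochemistry and respiratory tract evaluation. Plasma exposure measured on day 7 as ng·h/mL.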

Rattus norvegicus [9] = experiment: Toxicity in Sprague-Dawley rat assessed as minimal irritancy in laryngeal region at 703 to 1261 ug/kg/day by 7-day snout-only inhalation assay; type: organism-based; conditions: in vivo, inhaled_or_intranasal; method in brief: as §2
Rattus norvegicus [10] = experiment: Toxicity in Sprague-Dawley rat assessed as body weight change at 181 to 1261 ug/kg/day by 7-day snout-only inhalation assay; type: organism-based; conditions: in vivo, inhaled_or_intranasal; method in brief: as §2
Rattus norvegicus [11] = experiment: Toxicity in Sprague-Dawley rat at 181 to 1261 ug/kg/day by 7-day snout-only inhalation assay; type: organism-based; conditions: in vivo, inhaled_or_intranasal; method in brief: as §2
L5178Y [12] = experiment: Genotoxicity against mouse L5178Y cells in presence of rat liver metabolic activation system; type: toxicity, cell-based
Method in brief: (§3)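 Acetate and 4-biphenylsulfonate salts screened in Ames and mouse lymphoma L5178Y assays, with and without a rat liver metabolic activation system.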

L5178Y [13] = experiment: Genotoxicity against mouse L5178Y cells; type: toxicity, cell-based; method in brief: as §3
Rattus norvegicus [14] = experiment: Toxicity in Sprague-Dawley rat assessed as hematology at 181 to 1261 ug/kg/day by 7-day snout-only inhalation assay; type: organism-based; conditions: in vivo, inhaled_or_intranasal; method in brief: as §2
Salmonella typhimurium [15] = experiment: Genotoxicity in Salmonella typhimurium by Ames assay in presence of rat liver metabolic activation system; type: toxicity, organism-based; conditions: salmonella enterica subsp. enterica serovar typhimurium; method in brief: as §3
Salmonella typhimurium [16] = experiment: Genotoxicity in Salmonella typhimurium by Ames assay; type: toxicity, organism-based; conditions: salmonella enterica subsp. enterica serovar typhimurium; method in brief: as §3
[17] = Solubility of the compound in water; type: physicochemical
Rattus norvegicus [18] = experiment: Toxicity in Sprague-Dawley rat assessed as minimal irritancy in nasal cavity at 703 to 1261 ug/kg/day by 7-day snout-only inhalation assay; type: organism-based; conditions: in vivo, inhaled_or_intranasal; method in brief: as §2
[19] = Oral absorption in Han Wistar rat at 2 mg/kg up to 7 hrs by LC-MS/MS analysis; type: ADME, organism-based; set-up: dose 2 mg/kg; conditions: in vivo, read-out: Fa
Method in brief: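 Rat oral absorption from hepatic portal vein plasma, corrected for systemic circulation levels, after β-glucuronidase treatment of samples (deconjugated HPV model). Expressed as h·ng/mL.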

Sequence of Beta-1 adrenergic receptor (P08588 whole entry): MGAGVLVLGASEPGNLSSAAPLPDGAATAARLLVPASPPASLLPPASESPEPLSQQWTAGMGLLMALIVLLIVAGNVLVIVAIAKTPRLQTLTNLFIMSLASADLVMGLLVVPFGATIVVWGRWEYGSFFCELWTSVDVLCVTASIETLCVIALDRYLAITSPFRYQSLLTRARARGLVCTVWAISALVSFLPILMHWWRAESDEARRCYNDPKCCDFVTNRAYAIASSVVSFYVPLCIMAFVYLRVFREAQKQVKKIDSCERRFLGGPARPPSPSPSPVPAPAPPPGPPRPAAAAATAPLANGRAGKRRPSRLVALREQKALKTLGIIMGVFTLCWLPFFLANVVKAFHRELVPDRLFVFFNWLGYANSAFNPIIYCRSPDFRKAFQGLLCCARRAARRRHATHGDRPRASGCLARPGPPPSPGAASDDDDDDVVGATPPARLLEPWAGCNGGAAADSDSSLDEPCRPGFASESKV
Sequence of Beta-3 adrenergic receptor (P13945 whole entry): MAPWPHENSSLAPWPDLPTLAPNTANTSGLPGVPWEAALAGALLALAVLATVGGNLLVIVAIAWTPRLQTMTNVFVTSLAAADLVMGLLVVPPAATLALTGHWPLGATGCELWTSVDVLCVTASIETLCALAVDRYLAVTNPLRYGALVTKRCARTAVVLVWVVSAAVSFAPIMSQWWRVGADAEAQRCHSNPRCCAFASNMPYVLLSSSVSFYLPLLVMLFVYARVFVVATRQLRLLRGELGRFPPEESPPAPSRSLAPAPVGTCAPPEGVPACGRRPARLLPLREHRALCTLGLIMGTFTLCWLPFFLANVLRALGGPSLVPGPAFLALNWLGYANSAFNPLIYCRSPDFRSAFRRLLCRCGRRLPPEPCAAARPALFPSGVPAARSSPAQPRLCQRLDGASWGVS
Sequence of Beta-2 adrenergic receptor (P07550 whole entry): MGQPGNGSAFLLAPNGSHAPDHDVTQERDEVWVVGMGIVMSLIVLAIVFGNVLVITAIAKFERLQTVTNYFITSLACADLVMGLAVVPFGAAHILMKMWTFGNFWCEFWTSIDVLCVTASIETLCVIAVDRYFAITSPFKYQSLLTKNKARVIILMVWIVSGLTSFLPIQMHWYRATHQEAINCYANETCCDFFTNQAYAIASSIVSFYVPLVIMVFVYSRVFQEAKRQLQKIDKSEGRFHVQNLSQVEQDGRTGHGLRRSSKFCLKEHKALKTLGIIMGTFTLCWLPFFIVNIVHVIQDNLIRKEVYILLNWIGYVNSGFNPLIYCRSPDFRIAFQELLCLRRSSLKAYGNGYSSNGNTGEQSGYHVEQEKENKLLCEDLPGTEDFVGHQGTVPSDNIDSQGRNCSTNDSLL

SMILES	pEC50 [3]	pEC50 [4]	pEC50 [5]	also measured
CC(=O)O.OCc1cc(C(O)CNCCCCCCOCCCCc2ccccc2)ccc1O (configuration not stated)	–	–	–	Time (Cavia porcellus [1]): 13 h; EC90 (Cavia porcellus [2]): 50000 nM
Cc1cc(CCCCOCCCCCCNC[C@H](O)c2ccc(O)c(CO)c2)cc(S(=O)(=O)C2CCCC2)c1	6.50	6.80	9.30	–
O=S1(=O)CCc2ccc(CCCCOCCCCCCNC[C@H](O)c3ccc(O)c(CO)c3)cc21	5.70	5.70	8.10	–
O=S1(=O)CCCc2ccc(CCCCOCCCCCCNC[C@H](O)c3ccc(O)c(CO)c3)cc21	5.60	5.70	7.40	–
O=S(=O)(c1cccc(CCCCOCCCCCCNC[C@H](O)c2ccc(O)c(CO)c2)c1)C1CCCCC1	6.60	6.60	8.80	–
O=S(=O)(c1ccc(CCCCOCCCCCCNC[C@H](O)c2ccc(O)c(CO)c2)cc1)C1CCCC1	6.40	6.00	7.50	–
O=S(=O)(O)c1ccc(-c2ccccc2)cc1.O=S(=O)(c1cccc(CCCCOCCCCCCNC[C@H](O)c2ccc(O)c(CO)c2)c1)C1CCCC1	–	–	–	Stability [6]: Stable; Stability [7]: Unstable; AUC [8]: 146 ng·h/mL; Activity (Rattus norvegicus [9]): Non-toxic; Activity (Rattus norvegicus [10]): Non-toxic; Activity (Rattus norvegicus [11]): Non-toxic; Activity (L5178Y [12]): Non-toxic; Activity (L5178Y [13]): Non-toxic; Activity (Rattus norvegicus [14]): Non-toxic; Activity (Salmonella typhimurium [15]): Non-toxic; Activity (Salmonella typhimurium [16]): Non-toxic; solubility [17]: < 10 µg/mL; Activity (Rattus norvegicus [18]): Non-toxic
CS(=O)(=O)c1ccc(CCCCOCCCCCCNC[C@H](O)c2ccc(O)c(CO)c2)cc1	5.40	5.20	7.70	–
O=S(=O)(c1cccc(CCCCOCCCCCCNC[C@H](O)c2ccc(O)c(CO)c2)c1)C1CC=CC1	6.40	6.30	9.00	–
OCc1cc(C(O)CNCCCCCCOCCCCc2ccccc2)ccc1O (configuration not stated) [SALMETEROL]	–	–	–	AUC at 7 h [19]: 252 ng·h/mL
